Screening data deposited in PubChem by several laboratories.
Lipid droplet – inhibitors of hepatocyte lipid droplet formation, primary screen, imaging, high-throughput imaging, BODIPY stain | AML12 mouse hepatocytes, oleate lipid droplets | inhibition, % at 6.5 µM | hit rate 0.4% among 240,000;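 active = lipid droplet intensity inhibited by at least 50%, with more than 500 cells counted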
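Material: mouse AML12 hepatocyte cell line, fixed after treatment; Timing: compound with oleate, overnight; Technique: high-content imaging of BODIPY-stained droplets and DAPI nuclei; Probe or stimulus: oleate, 100 µM final; Dosing: compound at 6.5 µM only.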
MC4R antag cAMP – MC4R antagonists of cAMP signaling, primary screen, cell-based, TR-FRET, antagonist arm of biased-ligand search | inhibition, % at 6.5 µM | MC4R-expressing cells, MTII-stimulated cAMP, LANCE TR-FRET | Melanocortin receptor 4 (Homo sapiens), P32245 | hit rate 0.48% among 360,000;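 active = inhibition above its plate's cutoff, the mean of tested wells on that plate plus 3 SD, cut at about 29% in these data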
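Assay system: U2OS-MC4R stable cell line; Also added: Melanotan II; Technique: Eu-cAMP/anti-cAMP TR-FRET, emission 671 nm; Times: 30-min compound, 1-h challenge, 1-h detection, room temperature.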
NTR1 agonist – agonists of human NTR1, primary screen, imaging, U2OS cells, beta-arrestin-GFP, high content; NTR1-U2OS beta-arrestin-GFP spot imaging, agonist mode; activation, % at 20 µM; hit rate 0.17% among 330,000; AID 493036, 2011;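 active = activation at or above 40% of the spot to cytoplasm intensity ratio, with at least 20 cells analyzed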
Target sequence (P30989 whole entry, looked up): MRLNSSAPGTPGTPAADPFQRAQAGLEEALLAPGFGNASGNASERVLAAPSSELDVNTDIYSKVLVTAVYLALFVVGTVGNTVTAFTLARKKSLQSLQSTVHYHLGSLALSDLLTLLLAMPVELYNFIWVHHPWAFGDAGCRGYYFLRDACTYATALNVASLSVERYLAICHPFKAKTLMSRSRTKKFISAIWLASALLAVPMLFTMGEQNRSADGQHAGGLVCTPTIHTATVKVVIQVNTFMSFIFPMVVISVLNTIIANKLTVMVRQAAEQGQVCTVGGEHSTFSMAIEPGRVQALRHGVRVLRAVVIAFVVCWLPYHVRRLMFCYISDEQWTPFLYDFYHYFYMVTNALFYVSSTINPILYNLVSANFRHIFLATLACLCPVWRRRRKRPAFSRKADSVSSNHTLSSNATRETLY
PREPL inh – PREPL enzyme inhibitors, primary screen, biochemical, fluorescence polarization; AID 2751, 2010; hit rate 0.68% among 320,000; inhibition, % at 5.96 µM; Prolyl endopeptidase-like (Homo sapiens), Q4J6C6; recombinant PREPL, fluorescence polarization activity-based probe; in the data active = inhibition above about 43%
HTR2A ag – mouse Htr2a agonists via beta-arrestin recruitment, primary screen, cell-based, luminescence | activation, % at 7.6 µM | hit rate 0.66% among 360,000 | 5-hydroxytryptamine receptor 2A (Mus musculus), P35363 | AID 624169, 2012 | CHO-K1 mHTR2A beta-arrestin complementation; percent of 30 µM serotonin response;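 active = activation above a run cutoff, the mean activation of all tested compounds plus 3 SD, cut at about 14% in these data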
MC4R ag barr – MC4R agonists recruiting beta-arrestin, primary screen, cell-based, luminescence, agonist arm of biased-ligand search; activation, % at 8.9 µM; U2OS MC4R beta-arrestin complementation; percent of melanotan II response, DMSO zero; hit rate 0.98% among 360,000; Melanocortin receptor 4 (Homo sapiens), P32245; AID 540308, 2011;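 active = activation above a per-plate cutoff, the mean activation of sample wells on that plate plus 3 SD, cut at about 8% in these data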
Lipid drop inh – hepatocyte lipid droplet accumulation inhibitors, confirmation, imaging, AML12 mouse hepatocytes, single concentration, high-content; inhibition, % at 5.2 µM; BODIPY lipid droplet imaging; droplets induced with 100 µM oleic acid; shares compounds with Lipid droplet; AID 463183, 2010; hit rate 65% among 870;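 active = inhibition of lipid droplet metric at least 50%, with more than 300 cells in each of four replicates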
AML12 tox img – AML12 hepatocyte cytotoxicity, counter-screen for hepatic lipid droplet formation project, imaging, DAPI nuclear morphology imaging; AID 463200, 2010; shares compounds with Lipid droplet; hit rate 3% among 870; AML12 mouse hepatocytes; active compounds read high; cells fed 100 µM oleate overnight; z-score at 5 µM; in the data active = z-score above about 6.3;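 also: compound exposure lasted overnight at 37 °C before fixation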
AML12 tox conf – AML12 hepatocyte cytotoxicity, confirmation, cytotoxicity control for hepatic lipid droplet formation project, cell-based, single concentration; shares compounds with Lipid droplet; AML12 mouse hepatocyte viability, ATP luminescence; cells loaded with 100 µM oleic acid; cytotoxicity, % at 50 µM; 530 tested, under 10 active;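 active = cytotoxicity above 50% in each of four replicates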;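 also: compound exposure lasted overnight at 37 °C before the ATP read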
Large screens that a line does not name were inactive (follow-up assays come after a bar, where shown). The list is not random: actives were taken first. Their share in the collection is about 2.7%.

COc1cccc(/C(C)=N/NC(=O)Cc2c(C)[nH][nH]c2=O)c1	Lipid droplet 63 | Lipid drop inh inactive | AML12 tox img inactive
CCOc1ccc(NC(=O)CCSc2nc3c(c(CC)c2C#N)C(=O)CC(C)(C)C3)cc1	Lipid droplet 55 | Lipid drop inh 86 | AML12 tox img inactive | AML12 tox conf inactive
CCCCN(CCCNC(=O)CN1C(=O)COc2ccccc21)c1ccccc1	Lipid droplet 53 | Lipid drop inh 103 | AML12 tox img inactive | AML12 tox conf inactive
COc1cc(C2=NOC(C(=O)NCc3ccccn3)C2)cc(OC)c1OC (configuration not stated)	none
O=C1CCCC/C=C\C[C@H](CC(=O)N(CCO)Cc2ccccc2)C(=O)NCCO1	none (no result: Lipid droplet)
O=c1c2ccccc2ncn1-c1cccc(Br)c1	none
CCCNS(=O)(=O)c1ccc(CCC(=O)Nc2cc(Cl)ccc2Oc2ccccc2)cc1	Lipid droplet 63 (no result: NTR1 agonist, PREPL inh) | Lipid drop inh 93 | AML12 tox img inactive | AML12 tox conf inactive
CC(=O)Nc1ccc(S(=O)(=O)N2CCN=C2SCc2ccc(F)cc2)cc1	none
O=C1/C(=C/c2cccnc2)Oc2cc(OS(=O)(=O)c3ccc(Cl)cc3)ccc21	none
O=C(c1ccccc1Br)N1CCc2c([nH]c3ccccc23)C1	none
O=C(C1CC1)N1CCN(Cc2ccccc2)CC1	none (no result: Lipid droplet)
C=CCC(=O)N1CCC(n2nccc2NC(=O)CCOc2ccccc2)CC1	Lipid droplet 61 | Lipid drop inh inactive | AML12 tox img inactive
COc1ccc(NC(=O)CCC(=O)Nc2cc(OC)c(NC(=O)c3cccs3)cc2OC)cc1	Lipid droplet 71 | Lipid drop inh 109 | AML12 tox img inactive | AML12 tox conf inactive
COc1ccc(/C=C(\NC(=O)c2cccs2)C(=O)Nc2cccc3ccccc23)cc1OC	Lipid droplet 84 | Lipid drop inh 102 | AML12 tox img inactive | AML12 tox conf inactive
CCCC[C@@H]1Cc2[nH][nH]c(=O)c2[C@H](c2cccc3ccccc23)O1	none (no result: Lipid droplet, MC4R antag cAMP, NTR1 agonist, PREPL inh, MC4R ag barr)
COC(=O)c1ccccc1NC(=O)CN1CCC(C)CC1	none
CC(C)C(C)(C#N)NC(=O)CSc1nc2scc(-c3ccco3)c2c(=O)n1-c1ccccc1 (configuration not stated)	none (no result: Lipid droplet)
O=C(OCc1cc(=O)n2cc(Br)ccc2n1)c1ccc(Cl)c(S(=O)(=O)NCc2ccccc2)c1	none
NC(=O)N/N=C/c1ccc(-c2ccc([N+](=O)[O-])cc2)o1	Lipid droplet 55 | Lipid drop inh inactive | AML12 tox img inactive
Cc1ccc(C(=O)N2CCN(c3ncnc4c(C)csc34)CC2)cc1	none
COc1cccc(N2[C@@H](CC(=O)O)c3cc(C(F)(F)F)ccc3S2(=O)=O)c1	none (no result: Lipid droplet)
COC(=O)C1CCN(C2=C(NS(=O)(=O)c3ccc(Cl)cc3)C(=O)c3ccccc3C2=O)CC1	none
O=C(c1nn2c(C(F)(F)F)cc(-c3cccs3)nc2c1Br)N1CCCc2ccccc21	Lipid droplet 60 | Lipid drop inh 101 | AML12 tox img inactive | AML12 tox conf inactive
COc1ccc2c(c1)CCC1C2CCC2(C)C(O)C(=O)CC12 (configuration not stated)	none (no result: Lipid droplet, NTR1 agonist, PREPL inh)
CCCCCCCNC(=O)C1(CC2CC(c3ccc(Cl)cc3)=NO2)CCN(C(=O)c2cc(OCC)c(OCC)c(OCC)c2)CC1 (configuration not stated)	Lipid droplet 50 | Lipid drop inh 90 | AML12 tox img inactive | AML12 tox conf inactive
COc1cccc(NC(=O)CCC(=O)Nc2cc(OC)c(NC(=O)c3cccs3)cc2OC)c1	Lipid droplet 79 (no result: PREPL inh) | Lipid drop inh 110 | AML12 tox img inactive | AML12 tox conf inactive
COc1cccc(OC)c1OCC(O)CN1CCN(c2ccccc2)CC1 (configuration not stated)	none (no result: Lipid droplet)
COc1ccc(C2=NS(=O)(=O)N(C)C(C(=O)N(C)Cc3ccccc3)=C2)cc1OC	none
Cc1nn(Cc2ccc(F)cc2)c(C)c1NC(=O)C1c2ccccc2Oc2ccccc21	Lipid droplet 62 | Lipid drop inh 92 | AML12 tox img inactive | AML12 tox conf inactive
O=C1/C(=C/c2ccc([N+](=O)[O-])cc2)CCC1C1CCCC1 (configuration not stated)	Lipid droplet 54 | Lipid drop inh inactive | AML12 tox img inactive
COC(=O)c1cc(=O)n(Cc2ccc3c(c2)OCO3)c(=Nc2ccc(F)cc2)s1	none (no result: Lipid droplet)
CCNc1nc(N)c(C(=O)c2ccc(Cl)s2)s1	Lipid droplet 52 | Lipid drop inh inactive | AML12 tox img inactive
Cc1cc(NC(=O)CSc2nc(-c3cccs3)cc(C(F)(F)F)n2)no1	none
COc1ccc(C2CC(c3cccs3)=NN2C(=O)CSc2nc3ccccc3s2)cc1 (configuration not stated)	Lipid droplet 74 | Lipid drop inh 101 | AML12 tox img inactive | AML12 tox conf inactive
O=C(NCc1ccccc1)C1C(c2ccc3c(c2)OCO3)=Nc2ccccc2N1C(=O)c1cccc2ccccc12 (configuration not stated)	none (no result: Lipid droplet, MC4R antag cAMP, NTR1 agonist, PREPL inh, MC4R ag barr)
CC(C)C(C)NC(=O)CSc1nc2scc(-c3ccco3)c2c(=O)n1-c1ccccc1 (configuration not stated)	Lipid droplet 60 | Lipid drop inh inactive | AML12 tox img inactive
Cc1cnc(NC(=O)c2ccc(OCC3CCCO3)cc2)s1 (configuration not stated)	none
Oc1ccc2ccccc2c1N=Nc1ccccc1F	Lipid droplet 93 | Lipid drop inh 95 | AML12 tox img inactive
CC(=O)c1nn(-c2ccccc2)cc1C(=O)c1ccc(Br)cc1	none
COc1cccc(C(=O)Nc2nnc(S(=O)(=O)N(C)Cc3ccc(F)cc3)s2)c1	none
